In the library only some 2.5% were active in any assay of this set; here they are far more common.
NPY2 pot ag – NPY-Y2 potentiators or agonists, primary screen, cell-based. Neuropeptide Y receptor type 2 (Homo sapiens), P49146. cells expressing NPY-Y2, potentiator/agonist read-out. activation, % at 3.6 µM. actives 0.45% (n = 220,000); in the data active = activation above about 27%;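 note: cells stimulated with NPY near EC25 plus isoproterenol at EC100; 0% = vehicle plus submaximal agonist and 100% = vehicle plus saturating agonist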
NPY1 pot ag – NPY-Y1 receptor potentiators or agonists, primary screen, cell-based. NPY-Y1 expressing cells, potentiator/agonist activation. activation, % at 3.6 µM. actives 0.37% (n = 220,000). AID 1304, 2008; in the data active = activation above about 33%, passing the limit was not always enough;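 note: cells stimulated with NPY at EC10 then isoproterenol at EC100; 0% = low agonist plus stimulus and 100% = saturating agonist plus stimulus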
Target sequence (P25929 whole entry, looked up): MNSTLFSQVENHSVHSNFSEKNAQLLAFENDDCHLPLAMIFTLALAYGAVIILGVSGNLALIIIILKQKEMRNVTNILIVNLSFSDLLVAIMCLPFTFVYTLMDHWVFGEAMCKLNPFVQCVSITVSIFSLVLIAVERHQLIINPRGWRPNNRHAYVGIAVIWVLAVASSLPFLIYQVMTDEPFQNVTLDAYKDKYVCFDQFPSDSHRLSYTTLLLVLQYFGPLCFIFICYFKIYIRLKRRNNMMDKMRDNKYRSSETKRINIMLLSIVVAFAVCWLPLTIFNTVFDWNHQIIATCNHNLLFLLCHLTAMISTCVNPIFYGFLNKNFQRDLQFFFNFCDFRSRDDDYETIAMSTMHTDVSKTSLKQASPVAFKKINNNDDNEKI
NPY-Y2 antag – NPY-Y2 receptor antagonists, primary screen, cell-based | Neuropeptide Y receptor type 2 (Homo sapiens), P49146 | NPY-Y2 expressing cells, antagonist mode | inhibition, % at 2.7 µM | actives 0.99% (n = 140,000); in the data active = inhibition above about 17%;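 note: 0% = vehicle with agonist challenge and 100% = reference antagonist with challenge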
INS promoter inh – inhibitors of insulin promoter-driven GFP, primary screen, imaging, TRM-6 cells, eGFP reporter, cell count. reporter expression induced with tamoxifen. inhibition, % at 2 µM. actives 0.9% (n = 130,000). AID 1273, 2008;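 active = inhibition above the mean plus 3 SD, with well images judged a real hit on visual review, cut at about 60% in these data, passing the limit was not always enough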
Ins promoter up – insulin promoter activators in MIN6 cells, imaging, high-content screening, mouse beta cells | z-score at 5 µM | MIN6 insulin promoter-GFP reporter; active compounds read high | actives 0.3% (n = 190,000);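 active = z-score above 3 at 5 µM with at least 500 cells counted in the well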
NPY-Y1 antag – NPY-Y1 receptor antagonists, primary screen, cell-based | inhibition, % at 3.6 µM | Neuropeptide Y receptor type 1 (Homo sapiens), P25929 | HEK293-CNG Y1 cells, membrane potential fluorescence; NPY at EC95, then isoproterenol | actives 1% (n = 200,000);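 active = inhibition above the campaign mean inhibition of all tested compounds plus 3 SD, cut at about 20% in these data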;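 note: 0% = DMSO wells given NPY plus isoproterenol and 100% = isoproterenol alone without NPY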
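System: HEK293 cells with Y1 receptor plus CNG channel / Probe or stimulus: NPY 25 nM then isoproterenol 1 µM plus Ro 20-1724 25 µM / Compound: one concentration, 3.6 µM, in 0.4% DMSO / Schedule: compound incubation 1 h at room temperature, readout 45 min post-stimulation / Measured by: membrane potential fluorescence / Read-out: % inhibition of NPY effect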
Starred values were filed as active, the others as inactive; . = no result shown.

SMILES | NPY2 pot ag | NPY1 pot ag | NPY-Y2 antag | INS promoter inh | Ins promoter up | NPY-Y1 antag
Cc1nn(C(=O)c2ccco2)c(C)c1Br | 8 | 24 | 2 | 67* | . | 3
Cc1ccc[n+](-c2[nH]c(=O)sc2/C=N/NC(=O)c2ccccc2[O-])c1 | -3 | -3 | 4 | . | -0.4 | -3
Cc1ccc(C)c(N2CCN(c3nc4ccccc4c(=O)n3Cc3ccccc3)CC2)c1 | -6 | -31 | 28* | . | -1.8 | 30*
CC/C(=N\Nc1ccccc1[N+](=O)[O-])c1ccc(O)cc1 | 47* | 74* | . | -43 | 0.8 | -12
COc1ccc(C(=O)N2CCN(C(C)=O)CC2)cc1S(=O)(=O)N1CCOCC1 | 1 | -1 | . | 45 | -0.67 | 4
Brc1ccc2[nH]c3c(c2c1)CCC3 | -8 | -6 | . | . | -0.09 | .
COc1ccccc1CC(=O)Nc1ccc(-c2noc(COc3cccc(C)c3C)n2)cc1 | -23 | 10 | 22* | . | -0.56 | 33*
CN(C)C(=O)CN(c1ccc2c(c1)OCO2)S(C)(=O)=O | 13 | -2 | 1 | 71* | 3.6* | -1
O=c1ccnc(Nc2ccc3c(c2)OCCO3)[nH]1 | -25 | 8 | . | . | 3.7* | 9
O=C(Cc1c2ccccc2nc2ccccc12)c1ccccc1 | -8 | -19 | 9 | 61* | 0.04 | 9
COc1ccc(-c2nnn(CC(=O)NCCc3c[nH]c4ccccc34)n2)cc1OC | -31 | -17 | 4 | -42 | . | 5
CN(Cc1cn(-c2ccccc2)nc1-c1ccc(Cl)cc1)C(=O)CCC(=O)O | 10 | -2 | 0 | 15 | -0.12 | 6
CC(C)SC1=NC(C)(C)C=C(/C=C/c2ccc(Cl)cc2Cl)N1 | -7 | -6 | 2 | -61 | 3.6* | 7
O=C(NCc1cccnc1)/C(=C\c1ccc(-c2ccc(Cl)c(Cl)c2)o1)S(=O)(=O)c1ccccc1 | -18 | -44 | 17* | -93 | -1.7 | 24*
Cc1[nH]c(=O)[nH]c(=O)c1/C=C/C(=O)O | 12 | 17 | . | . | 0.21 | .
CC(C)C(=O)Nc1ccc([N+](=O)[O-])c(C(F)(F)F)c1 | 5 | 1 | . | 87* | -0.2 | -9
CCCC(=O)NCCCc1nc2ccccc2[nH]1 | 4 | 7 | 1 | . | -0.32 | 2
COc1cc2c(cc1OC)-c1cc(NC3CCCCCC3)nc(=O)n1CC2 | -3 | -20 | 43* | 24 | -0.04 | 49*
CC(=O)Nc1ccc(NC(=O)/C=C/c2cccc(C(F)(F)F)c2)cc1 | 1 | 2 | -2 | -7 | -0.21 | 0
COc1cc(CC(=O)Nc2cccc(SC)c2)cc(OC)c1OC | 5 | 12 | . | 75* | -1.4 | 15
CCOC(=O)CSc1nc2ccccc2c(=O)n1CC(C)C | -28 | -24 | . | . | 2.1 | 20*
O=C(O)C1C2CCC(O2)C1C(=O)NCc1ccc(Cl)cc1 (configuration not stated) | 12 | -16 | -1 | 62* | 0.51 | -1
C=CCn1c(SCC(=O)Nc2cccnc2Cl)nnc1-c1ccccc1F | -9 | -19 | 2 | 15 | 0.51 | 1
CC1CN(C(=O)CCn2c(=O)oc3ccccc32)CC(C)O1 (configuration not stated) | 3 | -1 | 1 | . | 8* | 0
COc1ccc(/C=N/NC(=O)c2ccc(NC(=O)c3ccccc3Br)cc2)cc1 | -1 | 9 | 4 | -100 | 0.64 | -3
SMILES | NPY2 pot ag | NPY1 pot ag | NPY-Y2 antag | INS promoter inh | Ins promoter up | NPY-Y1 antag
CCCn1c(-c2cccs2)nc2ccccc21 | -7 | -14 | 3 | . | -0.05 | -4
COc1ccc(C)cc1NS(=O)(=O)c1ccc(NC(=O)CN(c2cc([N+](=O)[O-])ccc2C)S(C)(=O)=O)cc1 | 27* | 40* | -3 | 12 | -3.1 | -9
CCOC(=O)c1csc(NNC=O)n1 | 3 | 6 | 1 | . | 0.02 | 4
CC(C)SC1=NC(C)(C)C=C(/C=C/c2c(Cl)cccc2Cl)N1 | 4 | -24 | 8 | -29 | 0.6 | 15
Cc1ccc(NC(=O)CN(c2ccccc2)S(=O)(=O)N(C)C)cc1 | -4 | 7 | 5 | -28 | 0.08 | 10
O=c1c2ccccc2nc2n1C(CSCc1ccc(Cl)cc1)CS2 (configuration not stated) | 6 | 13 | 4 | -14 | -0.64 | -5
Cc1cccc(NS(=O)(=O)c2ccc(NC(=O)CN(c3cc([N+](=O)[O-])ccc3C)S(C)(=O)=O)cc2)c1 | 42* | 50* | -5 | 24 | -1.8 | -13
Cc1ccc(Oc2nnc(-c3cccs3)c3ccccc23)cc1 | 6 | 5 | 3 | 81* | 0.43 | -1
Cc1ccc(C2CC(C(F)(F)F)n3nc(C(=O)Nc4c(C)n(C)n(-c5ccccc5)c4=O)cc3N2)cc1 (configuration not stated) | 0 | 6 | . | . | -0.28 | 4
N#Cc1nc(COc2ccc(Cl)cc2)oc1N1CCN(Cc2ccccc2)CC1 | -37 | -49 | 32* | . | -0.34 | 34*
O=C(OCCCCN1C(=O)c2ccccc2C1=O)c1ccc(Br)o1 | -13 | -9 | 6 | 79* | -0.38 | 6
COc1ccc(Nc2ccnc3ccccc23)cc1 | 0 | -10 | 4 | . | -1.4 | 15
O=C(CCl)Nc1cc(-c2ccccc2)nn1-c1ccccc1 | 2 | 5 | 1 | 87* | . | -3
O=C(CCn1ccnc1)Nc1nc2ccccc2[nH]1 | -11 | 2 | . | . | -0.33 | 0
O=C(/C=C(/c1ccc(Cl)cc1)n1cncn1)c1ccccc1 | 8 | 16 | 2 | 22 | 0 | -5
COc1ccc(CN(CC2CCC(C(=O)O)CC2)C(=S)Nc2cccc(C)c2)cc1 (configuration not stated) | 3 | -3 | . | . | 3.6* | -3
Brc1ccc(-c2csc(N3CCOCC3)n2)cc1 | 7 | 13 | . | . | -0.65 | 0
CC(=O)Oc1ccc2nc(CN3C(=O)c4ccc([N+](=O)[O-])cc4C3=O)oc(=O)c2c1 | 2 | -7 | . | 55 | 0.17 | 3
COc1ccc(C(=O)CSc2ccccc2C(=O)O)cc1 | -19 | -18 | . | -17 | -0.74 | 11
Cc1ccc(-c2cn3c(n2)SCC3)cc1 | 5 | 0 | . | 53 | 0.26 | -2
Cc1cc(C(=O)CCl)c(C)n1-c1ccon1 | 3 | 1 | . | 82* | -0.66 | -4
O=C(CCc1ccccc1)Nc1c(F)c(F)c(F)c(F)c1F | -36 | -78 | 16 | -14 | 0.26 | 33*
COC(=O)CN1C(C)=Nc2ccc(C)cc2C1c1ccccc1 (configuration not stated) | -11 | -18 | . | . | -0.76 | 14
N#C/C(=C(/O)CN1CCN(c2ccccc2F)CC1)c1nc(-c2ccc(Cl)cc2)cs1 | -5 | -5 | 2 | 43 | . | 4

Screening data deposited in PubChem BioAssay by several laboratories.
